Here are results for three compounds from publication PMC12067261 (Proceedings of the National Academy of Sciences of the …, 2025).

In brackets after ≈: the same amount, converted by molar mass. Several values for one entry are separate records, joined by “and”; a condition that tells them apart may be missing. Equal entries are not always repeated. Where two headings read alike, the source gives them in different places.

Data set [1] has as its system Mab type strain ATCC19977. The data set is described as follows: microbe, parasite or virus in culture. Conditions: Mycobacteroides abscessus, ATCC19977, read-out: IC50 in CAMHB.
The nature of the next data set: in vitro. Conditions: human, plasma.
For data set [2] the following is noted: as published previously ref 28; cited from earlier work.
The test system of data set [3] is Mab type strain ATCC19977.
The test system of the next data set is HepG2 cells. The data set is described as follows: Cytotoxicity assays. It counts as cell-based, human. Conditions: indirect measure of selectivity.
For data set [4], the system named is Mab ATCC19977 replicating cultures. The data set is described as follows: microbe, parasite or virus in culture. It counts as cell-based, Mycobacterium abscessus subsp. abscessus.
The test system of another data set is Mab ATCC19977. The data set is described as follows: Spontaneous mutant selection. In kind it is cell-based, Mycobacterium abscessus. The following applies: solid medium containing 4× MIC.
Data set [5] has as its system 76 M. abscessus clinical isolates covering the 3 Mab subspecies. The data set is described as follows: microbe, parasite or virus in culture. In kind it is cell-based, Mycobacterium abscessus. Conditions: Mycobacteroides abscessus.
The test system of data set [6] is THP-1 derived macrophages. In words: Uptake into THP-1 macrophages. In kind it is in vitro ADME. The following applies: intracellular to extracellular concentration ratio.
Another data set in a line: Caseum binding. It counts as in vitro ADME.
A further data set has as its system CYP3A4 mRNA. The data set is described as follows: CYP3A4 induction at the mRNA level in human hepatocytes. It counts as in vitro ADME.
Data set [7] is described as follows: Pharmacokinetic studies in mice. In kind it is in vivo, CD-1 mice.
Data set [8] relates to intracellular Mab ATCC19977 in THP-1 macrophages. In kind it is cell-based, Mycobacterium abscessus. Conditions: 48 h treatment, compared to the start of treatment. The gist of the method:
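Intracellular bactericidal assay in THP-1-derived macrophages infected with M. abscessus subsp. abscessus ATCC19977. Test compound was added 2 h after infection at 1 and 10 µM and left on for 48 h. Each condition was run in technical triplicate.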

The test system of data set [9] is Mab ATCC19977 (wild type). In kind it is cell-based, Mycobacterium abscessus subsp. abscessus. Conditions: concentration that inhibits 90% growth.
Data set [10] relates to intracellular M. abscessus ATCC 19977 pTEC27 in THP-1 macrophages. The data set is described as follows: Growth inhibition of intracellular Mab in THP-1 derived macrophages. It counts as cell-based, Mycobacterium abscessus. The following applies: Mycobacteroides abscessus, ATCC19977, THP-1, read-out: MacIC50.
The subject of data set [11] is M. abscessus subsp. abscessus ATCC 19977. In words: Efficacy in the GM-CSF KO mouse model of acute Mab infection. It counts as in vivo, GM-CSF KO (B6.129S-Csf2tm1Mlg/J) mice. The following applies: 7 daily oral doses, 25 mg/kg.
The conditions of data set [12]: Table 2.

In the case of `O=C1CCc2c(OC[C@]3(O)CCN(c4c(F)cc(Cl)cc4F)C[C@H]3O)ccc(F)c2N1` [OPC-167832, Quabodepistat], the IC50 in data set [1] was found to be 120 nM. Also, the fraction unbound in the data set “in vitro” turned out to be 0.0122. For the same compound, the plasma fu in data set [2] is ~ 1%.
Consider `CO[C@H]1/C=C/O[C@@]2(C)Oc3c(C)c(O)c4c(c3C2=O)C2=NC3(CCN(CC(C)C)CC3)NC2=C(NC(=O)/C(C)=C\C=C\[C@H](C)[C@H](O)[C@@H](C)[C@@H](O)[C@@H](C)[C@H](OC(C)=O)[C@@H]1C)C4=O` [RBT, Rifabutin], for which the IC50 serum shift in data set [3] was found to be 8.1 fold. In addition, in the data set on HepG2 cells, the “HepG2 CC50/MIC” value is given as 154. The MBC in data set [4] (Mycobacteroides abscessus, ATCC19977, read-out: MBC90) was 3.5 µM (≈ 2.96 µg/mL). In data set [4] (replicating cultures, 3 d), the “kill plateau at 8× MIC” value is recorded as “approximately 2 log”. Also, the frequency of resistance in the data set with Mab ATCC19977 is on record as 2.6 × 10^−8. The MIC50 in data set [5] (read-out: MIC50 against clinical isolates) was found to be 4.7 µM (≈ 3.98 µg/mL). The MIC90 in [5] (read-out: MIC90 against clinical isolates) amounted to 9.1 µM (≈ 7.71 µg/mL). Besides, the “THP-1 IC/EC” value in data set [6] was found to be 26. Moreover, the fraction unbound was determined as 0.0094 in “Caseum binding”; 0.036 in the data set “in vitro” (fu human, human plasma); 0.0384 in the data set “in vitro” (plasma fu (human), Table 2). For the same compound, the IC50 in data set [1] came to 1200 nM; in data set [10], 700 nM. Besides, the “CYP3A4 induction @ 1 µM” value with CYP3A4 mRNA (1 µM) is 33 fold and 33.4 fold. In the data set with CYP3A4 mRNA (10 µM), the “CYP3A4 induction @ 10 µM” value is 43 fold and 42.7 fold. For the same compound, in [7] (AUC corrected for fraction unbound), the “fAUC/MIC at 10 mg/kg” value turned out to be 0.2. For the same compound, the Bioavailability in data set [7] (CD-1 mice, oral) came out at 69.2%. In [7] (female, CD-1, mouse, plasma), the half-life was 4.3 h. Further, the clearance in data set [7] (female, CD-1, mouse, plasma, iv, 5 mg/kg) was 10.3 mL/min/kg. The compound also had a distribution volume (Vd) in [7] (female, CD-1, mouse, plasma, iv, 5 mg/kg, Vd, CD-1 mice, i.v. 5 mg/kg) of 3.9 L/kg. Moreover, the “plasma concentrations relative to potency values” in data set [7] (oral 25 mg/kg, CD-1 mice) is given as “did not achieve therapeutic concentrations”. In addition, the “activity against intracellular Mab in macrophages at 1 and 10 µM” value in data set [8] is “did not inhibit intracellular growth of Mab”. Further, the “WT Mab MIC” value in data set [9] is 2.0 µM. Moreover, in data set [11], the “effect on lung bacterial burden” value is given as “neither reduced lung burden nor prevented bacterial growth”.
`CO[C@H]1/C=C/O[C@@]2(C)Oc3c(C)c(O)c4c(c3C2=O)C2=NC3(CCN(CC(C)C)CC3)NC2=C(NC(=O)/C(C)=C/C=C/[C@H](C)[C@H](O)[C@@H](C)[C@@H](O)[C@@H](C)[C@H](OC(=O)Nc2c(C)nc3ccccn23)[C@@H]1C)C4=O` [UMN-131]: in [3], the IC50 serum shift came to 3.3 fold. The IC50 in data set [3] (read-out: IC50 in 1:1 CAMHB:hSerum, 1:1 CAMHB:human serum) is 200 nM; in data set [3] (read-out: IC50 in CAMHB, CAMHB devoid of plasma proteins), 60 nM. In data set [12], the “plasma fu (human)” value was 6.55%.

As a reminder, the fraction unbound is the share of the substance not bound to proteins or other matrix. As a reminder, the half-life is the time in which the quantity being followed falls by half. The term clearance denotes the volume of plasma or blood freed of the substance per unit of time. As a reminder, the Vd is the apparent volume that relates the amount in the body to the concentration in plasma or blood.
